Where “and” joins values, the source holds several entries; their conditions need not be identical. Equal values may be shown once. Screen size: about 260,000 compounds; about 960 (0.37%) were called active. This is one part of a sample in which actives are shown more often than they occur. Values without a mark were called inactive.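 How the source made its calls: active means mean E-selectin-positive cell signal at least 10% of the positive control, reached in at least 60% of replicates, without over 20% cell loss; inconclusive means no rule given, readout overlaps actives, possibly toxicity-flagged; inactive means the rest, including those meeting only one limit.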
biological target: E-selectin (Homo sapiens) (UniProt P16581); assay: inducers of endothelial E-selectin expression – imaging, HUVEC, immunofluorescence imaging, single point, primary screen (AID 686992); settings: at 7.58 µM, stronger effect = higher value, normalized: neutral wells 0, TNF-alpha wells 100;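 further: signal is the percent of cells scored E-selectin positive by PE staining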
Method in brief: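 assay system = HUVEC, human umbilical vein endothelial cells | input = 3,000 HUVEC seeded per well | medium = EGM-2 growth medium on 0.1% gelatin-coated wells | dosing = one compound dose added by pin transfer | signal = immunofluorescence imaging | read-out basis = % PE-positive cells | control set = TNF-alpha, DMSO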

E-selectin (Homo sapiens), sequence (P16581 whole entry, looked up): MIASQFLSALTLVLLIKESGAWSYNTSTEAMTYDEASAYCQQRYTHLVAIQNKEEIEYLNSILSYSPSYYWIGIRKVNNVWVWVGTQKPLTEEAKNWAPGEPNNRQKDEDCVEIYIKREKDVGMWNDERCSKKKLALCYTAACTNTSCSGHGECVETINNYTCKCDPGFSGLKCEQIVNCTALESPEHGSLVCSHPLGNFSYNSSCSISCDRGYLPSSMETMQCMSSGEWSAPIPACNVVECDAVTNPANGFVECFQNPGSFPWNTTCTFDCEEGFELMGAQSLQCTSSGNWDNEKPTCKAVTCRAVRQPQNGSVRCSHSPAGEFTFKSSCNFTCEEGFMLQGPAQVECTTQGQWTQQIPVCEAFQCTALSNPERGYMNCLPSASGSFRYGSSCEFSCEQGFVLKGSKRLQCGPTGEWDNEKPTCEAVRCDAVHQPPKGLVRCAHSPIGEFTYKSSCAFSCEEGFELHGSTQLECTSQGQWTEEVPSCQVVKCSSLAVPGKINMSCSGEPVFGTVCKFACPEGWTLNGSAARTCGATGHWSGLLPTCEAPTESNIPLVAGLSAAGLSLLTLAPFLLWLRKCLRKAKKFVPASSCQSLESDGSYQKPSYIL

| Compound | activation |
| --- | --- |
| C[C@H](CO)N1C[C@H](C)[C@@H](CN(C)Cc2ccc(C(F)(F)F)cc2)Oc2ccc(NC(=O)CCN3CCOCC3)cc2C1=O | 3.76% |
| CN1C(=O)C(Br)(Br)CC1c1cccnc1 (stereo not drawn) | 0.457% |
| CCCc1ccc(OCCNC(=O)c2ccccc2Br)cc1 | 0.473% |
| CC1(C(=O)Nc2cccc3c2CCCC3)CCN1C(=O)C1(c2ccccc2)CC1 (stereo not drawn) | 0.283% |
| COC(=O)C[C@@H]1CC[C@@H]2[C@H](COc3ccc(NC(=O)Nc4cccc(F)c4)cc3C(=O)N2C)O1 | 59.2% (active) |
| COCC(=O)N1[C@H](C(=O)N2CCN(C)CC2)[C@@H](CO)[C@@H]2Cn3c(ccc(C4=CCCC4)c3=O)[C@@H]21 | 0.129% |
| CCNS(=O)(=O)c1ccc(CCC(=O)N2CCN(c3ccc(OC)cc3)CC2)cc1 | 31.3% (active) |
| O=S(=O)(NCC1CC1)c1ccc(F)c(Cl)c1 | -0.0605% |
| COc1ccc(C2=NN(C(=O)c3cccnc3)C(c3ccccc3)C2)cc1 (stereo not drawn) | -2.28% |
| C[C@@H]1CN([C@@H](C)CO)C(=O)c2cc(Br)cnc2O[C@@H]1CN(C)C(=O)C1CCCCC1 | -0.284% and 0.234% |
| CC(C)NC(=O)Nc1ccc2c(c1)C(=O)N([C@@H](C)CO)C[C@@H](C)[C@H](CN(C)Cc1ccc(C(=O)O)cc1)O2 | 56.9% (active) |
| CC[C@@H](C)[C@H](NC(=O)CCc1c(C)c2cc3c4c(oc3c(C)c2oc1=O)CCCC4)C(=O)O | -0.004% |
| CO[C@H]1CN(C)C(=O)c2ccc(NC(=O)CC(F)(F)F)cc2OC[C@H](C)N(C(=O)C2CC2)C[C@H]1C | -0.112% |
| C/C=C/c1cnc2c(c1)C(=O)N([C@@H](C)CO)C[C@H](C)[C@@H](CN(C)C(=O)C1CC1)O2 | 0.382% |
| COc1ccc(NC(=O)Nc2ccc3c(c2)C(=O)N([C@@H](C)CO)C[C@H](C)[C@@H](CN(C)S(=O)(=O)c2ccc(Cl)cc2)O3)cc1 | 8.29% |
| COc1ccc(S(=O)(=O)N(C)C[C@H]2Oc3ccc(NC(=O)Nc4c(C)noc4C)cc3CC(=O)N([C@@H](C)CO)C[C@H]2C)cc1 | -4.24% |
| Cc1ccc(CSc2nc3[nH]ncc3c(=O)[nH]2)cc1 | 92.1% (active) |
| Cc1ccc(CC2(C)C(=O)Nc3ccc(OC(F)(F)F)cc32)cc1 (stereo not drawn) | -0.201% |
| COC(=O)N1Cc2ccnnc2CC1c1ccccc1Br (stereo not drawn) | -0.184% |
| CO[C@@H]1CN(C)C(=O)c2cc(NS(=O)(=O)c3ccc(C)cc3)ccc2OC[C@H](C)N(Cc2nccs2)C[C@@H]1C | -0.0505% |
| Cc1ccc(S(=O)(=O)N2CCN(C(=O)Cc3sc(C)nc3-c3ccc(F)cc3)CC2)c(C)c1 | 62.2% (active) |
| CCC(=O)N1CC2(C1)[C@H](c1ccc(-c3ccc(C)cc3)cc1)[C@H](CO)N2S(C)(=O)=O | -0.277% |
| C[C@H](CO)N1C[C@H](C)[C@@H](CN(C)S(=O)(=O)c2ccc(F)cc2)Oc2c(NC(=O)Nc3ccccc3)cccc2C1=O | 0.238% and 0.231% |

| Compound | activation |
| --- | --- |
| C[C@@H]1CN([C@@H](C)CO)C(=O)Cc2cc(NC(=O)CCC(F)(F)F)ccc2O[C@@H]1CN(C)C(=O)Nc1cccc2ccccc12 | 0.23% |
| C[C@@H]1CN([C@H](C)CO)C(=O)Cc2cc(NC(=O)Cc3cn(C)c4ccccc34)ccc2O[C@@H]1CN(C)Cc1ccc(C(F)(F)F)cc1 | 275% (active) |
| COc1cc(OC)cc(-c2cc3ccc(F)cc3cn2)c1 | 0.221% |
| NC(=S)NN=Cc1ccc(OC(=O)COc2cc(Cl)c(Cl)cc2Cl)cn1 | 0.0825% |
| Cc1c(CC(=O)NCC(=O)NCC(=O)O)c(=O)oc2cc3oc4c(c3cc12)CCCC4 | 44.8% (active) |
| CCCc1ccc(S(=O)(=O)N2CCN(C(=O)c3cc(C)on3)CC2)cc1 | -0.187% |
| CCc1nc2c(OCCOc3ccccc3)cccn2c1N(C)C(=O)c1ccc(OC)cc1 | -0.197% |
| COc1ccc(N2CCN(C(=O)CNC(=O)c3ccc(Br)o3)CC2)cc1 | -0.05% |
| COCCCNC(=O)C1CCC(CNS(=O)(=O)c2ccc(OC)cc2)CC1 (stereo not drawn) | -0.0375% |
| COc1ccc(C2=NN(C(C)=O)C(c3ccccc3)C2)cc1 (stereo not drawn) | 0.176% |
| COc1ccc(N2CCN(C(=O)c3ccccc3NC(=O)C3=C(C)OCCS3)CC2)cc1 | 54.3% (active) |
| O=C(C[C@@H]1C[C@H]2c3cc(NC(=O)NC4CCCC4)ccc3O[C@H]2[C@@H](CO)O1)NC1CCCCC1 | 0.37% |
| CCOC(=O)C1CCN(C(=O)c2ccc3c(=O)n4nc(Nc5ccccc5CC)sc4nc3c2)CC1 | -0.0345% |
| CC1=C(C(=O)N(C(C)C)C(C)C)CC(CC(=O)NCCCCc2ccccc2)C(=O)N1CCC1=CCCCC1 (stereo not drawn) | 1.3% |
| O=Cc1cn(-c2ccccc2)nc1-c1ccccn1 | 31.7% (active) |
| Cc1cc(C)n2c(Nc3c(C)cccc3C)c(CCc3ccccc3)nc2n1 | 0.0345% |
| COCCCn1c(-c2cccs2)nc2nc3ccccc3nc21 | 42.8% (active) |
| C[C@H]1CN([C@@H](C)CO)C(=O)c2cccc(NS(=O)(=O)c3cn(C)cn3)c2O[C@H]1CN(C)C(=O)Nc1ccc2c(c1)OCO2 | -9.5% |
| C[C@H]1CN([C@@H](C)CO)C(=O)Cc2cc(NS(C)(=O)=O)ccc2O[C@@H]1CN(C)S(=O)(=O)c1cccs1 | -0.124% |
| Cc1cc(S(=O)(=O)c2cc3ccc(O)c(C)c3oc2=O)ccc1F | 69.9% (active) |
| COc1ccc(OC)c(C(O)c2ncc(-c3cccc(C(F)(F)F)c3)[nH]2)c1 (stereo not drawn) | -0.085% |
| COc1ccc(S(=O)(=O)N2C[C@H](O)COC[C@@H]3O[C@H](CC(=O)NCCN4CCCCC4)CC[C@H]32)cc1 | 0.128% |
| Cc1ccc(C(=O)NCC(=O)NCc2cc(=O)n(C)c(=O)n2C)cc1 | 0.0495% |

| Compound | activation |
| --- | --- |
| O=C(c1ccc(F)cc1)N1CC(=O)N2[C@@H](CO)[C@@H](c3ccc(C#Cc4ccc(F)cc4)cc3)[C@@H]2C1 | -0.811% |
| COc1ccc(NC(=O)CCCOc2ccc(C(C)=O)cc2)cc1S(=O)(=O)N1CCCCC1 | -6.06% |
| O=C(NC(=S)Nc1ncccn1)c1ccccc1Br | -0.09% |
| CNC(=O)C1CN(C(=O)c2cccc(S(=O)(=O)N3CCc4ccccc43)c2)c2ccccc2O1 (stereo not drawn) | -0.207% |
| CC(=O)OCC1(O)CC23CCC4c5ccoc5CCC4(C)C2CCC1C3 (stereo not drawn) | 0.708% |
| CCCCCCNC(=O)O[C@H]1CN(C(=O)OC(C)C)N(C(=O)OC(C)C)[C@@H]2CN(S(=O)(=O)c3ccc(C)cc3)C[C@]12O | 0.079% |
| CN1C(=O)c2cc(NC(=O)C3CCOCC3)ccc2OC[C@@H]2O[C@H](CC(=O)NCc3ccccc3F)CC[C@H]21 | 99.5% (active) |
| COC(=O)C[C@H]1CC[C@H]2[C@@H](COc3ccc(NC(=O)Nc4cccc(F)c4)cc3C(=O)N2C)O1 | -0.114% |
| Cc1c(C(=O)Nc2cccc(-c3nnc4n3CCCCC4)c2)oc2ccccc12 | -1.41% |
| COc1ccc(C(C)(O)c2nc(-c3cc(F)cc(F)c3)cs2)cc1 (stereo not drawn) | 0.357% |
| COc1ccc(C(C)(O)c2nc(-c3ccc(C)c(C)c3)cs2)cc1 (stereo not drawn) | -0.298% |
| O=C(c1ccccc1)N1C[C@H]2[C@@H](c3ccccc31)[C@H](CO)N2Cc1ccccc1F | 0.376% |
| COc1ccc2c3c([nH]c2c1)[C@@H](CO)N(C)CC31CCN(S(=O)(=O)c2ccc(C)cc2)CC1 | -0.271% |
| C=CCC[C@H](CCCCC)OC(=O)/C=C/[C@H](O)[C@@H](O)C[C@@H](O)CC=C | -5.32% |
| CCC(C)CN1C(=O)CSCC1(C)C(=O)NCc1ccccc1 (stereo not drawn) | 0.0415% |
| Cc1ccc(C)c(NC(=O)CN(C)C(=O)COc2ccc3ccccc3c2)c1 | -0.121% |
| COc1ccccc1-c1ccc([C@H]2[C@H](CO)N(C(=O)C3CC3)C23CN(C(C)=O)C3)cc1 | -0.188% |
| CCCN1C[C@@H](C)[C@@H](OC)CN(C)C(=O)c2cc(NC(=O)CC(F)(F)F)ccc2OC[C@H]1C | 0.11% |
| Cc1cc2ccccc2n1CCNC(=O)COc1ccc2ccccc2c1 | 51.8% (active) |
| COc1cccc(-c2nc3nc(C)cc(C)n3c2NC2CCCCC2)c1 | -0.154% |
| Cc1cc(N2CCN(C(=O)OC(C)(C)C)C[C@H]2C)ccc1N1CCN(Cc2ccccc2)[C@H](C)C1 | 0.115% |
| C[C@H]1CN([C@@H](C)CO)C(=O)Cc2cc(NC(=O)C3CC3)ccc2O[C@@H]1CN(C)S(=O)(=O)c1cccs1 | 55.7% (active) |
